# KLK5 inh – inhibitors of human kallikrein 5; Q9Y337; recombinant hK5, fluorogenic AMC substrate cleavage; inhibition, % at 5 µM; hit rate 0.59% among 210,000; AID 873;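 active = inhibition of 40% or more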;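 also: 0% = enzyme controls without compound and 100% = no-enzyme blanks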
# FXIIa inh 1536 – inhibitors of human coagulation factor XIIa | purified FXIIa, Boc-QGR-AMC fluorogenic substrate, 2 h | hit rate 0.3% among 220,000 | inhibition, % at 5 µM | P00748; in the data active = inhibition above about 40%;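 also: 0% = enzyme with no compound and 100% = blank without enzyme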
# Thrombin inh – blocks human thrombin protease activity | P00734 | alpha-thrombin, Boc-VPR-AMC fluorogenic substrate cleavage | inhibition, % at 5 µM | hit rate 0.26% among 220,000;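 active = inhibition at or above 40%; inactive = inhibition below 40%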;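 also: 0% = enzyme with no compound and 100% = wells without enzyme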
#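 Material: human alpha-thrombin protein. Incubation: reaction at ambient temperature. Technique: fluorescence of released AMC, ex 355 nm, em 460 nm. Control set: no-compound enzyme wells and no-enzyme blanks. Also added: Boc-VPR-AMC substrate, 15 µM final. Buffer or medium: pH 7.5 Tris (50 mM) with NaCl 150 mM, Tween 20 0.05%.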
# Wee1 degr inh – human Wee1 degradation inhibition, primary screen; P30291; hit rate 1.2% among 220,000; AID 1321; HeLa Luc-Wee1K328M stability, luciferase luminescence; 100% = proteasome inhibitor MG132 effect; reporter increase, % at 5 µM;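 active = activation above the mean of all tested compounds plus 3 SD, set per screening run, cut at about 8.8% in these data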;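 also: cells exposed to compound for 20 h before luminescence read; 0% = DMSO alone and 100% = MG132 at 30 µM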
# FXIa inh 1536 – factor XIa (human) inhibition. P03951. purified FXIa, Boc-Glu-Ala-Arg-AMC fluorogenic substrate. inhibition, % at 5 µM. hit rate 0.14% among 220,000;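 active = inhibition of at least 40%; inactive = inhibition below 40%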;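 also: fluorescence of freed AMC excited at 355 nm; 0% = enzyme without compound and 100% = no enzyme blank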
# Target sequence (P03951 19-387 limits assumed): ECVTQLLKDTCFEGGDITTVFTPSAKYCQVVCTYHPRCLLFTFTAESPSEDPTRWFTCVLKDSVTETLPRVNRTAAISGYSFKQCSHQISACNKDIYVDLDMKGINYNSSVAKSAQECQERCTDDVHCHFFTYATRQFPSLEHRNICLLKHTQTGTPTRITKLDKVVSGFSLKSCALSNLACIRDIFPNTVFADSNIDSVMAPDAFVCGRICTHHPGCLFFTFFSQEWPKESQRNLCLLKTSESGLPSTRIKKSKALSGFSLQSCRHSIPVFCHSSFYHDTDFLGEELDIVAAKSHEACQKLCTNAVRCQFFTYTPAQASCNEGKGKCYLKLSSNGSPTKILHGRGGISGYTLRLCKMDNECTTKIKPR
# Target sequence (P03951 388-625 limits assumed): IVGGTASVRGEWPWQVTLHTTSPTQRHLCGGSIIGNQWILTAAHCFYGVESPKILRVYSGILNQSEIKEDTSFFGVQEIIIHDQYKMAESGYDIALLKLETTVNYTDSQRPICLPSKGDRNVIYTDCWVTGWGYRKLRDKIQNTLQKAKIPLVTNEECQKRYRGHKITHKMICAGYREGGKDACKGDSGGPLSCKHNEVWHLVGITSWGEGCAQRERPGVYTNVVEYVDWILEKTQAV
# Platelet DG rel – modulates dense granule release in human platelets; hit rate 0.22% among 300,000; inhibition, %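 (compounds screened at 7.5 µM in platelet-rich plasma)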; human platelet-rich plasma, SFLLRN dense granule ATP release, luminescence;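 active = mean replicate score, as percent of positive control, at or above 50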
# * marks the source's active call; other numbers are inactive results; / = no result given. Shown are actives, neighbours in structure and some others; about 1.8% of the full set was active somewhere.
SMILES,KLK5 inh,FXIIa inh 1536,Thrombin inh,Wee1 degr inh,FXIa inh 1536,Platelet DG rel
Cc1cc(C)nc(-n2nc(C)cc2NC(=O)c2cccc(S(=O)(=O)N3CCCCC3)c2)n1,4,14,2,2,1,/
COc1cc(C(=O)NCC(=O)OCn2nnc3ccccc3c2=O)cc(OC)c1OC,18,29,-6,-3,40*,8
O=C(O)CC1(CC(=O)NCc2ccncc2)CCCCC1,37,41*,15,2,28,-5
COc1cccc(OCCNC(=O)c2cccc(OC)c2)c1,-2,-1,-8,-2,-1,53*
COc1ccc(CC(=O)NCc2cccc(CNC(=O)Cc3ccc(OC)c(OC)c3)c2)cc1OC,/,/,/,/,/,-7
COCCN(C(=O)COC(=O)Cc1coc2cc3c(cc12)CCC3)c1c(N)n(Cc2ccccc2)c(=O)[nH]c1=O,/,/,/,/,/,0
COC(=O)c1c(C)nn(-c2ccccc2)c1-n1cccc1,33,33,41*,-2,14,8
CCCCCc1nnc(NC(=O)OCCC)s1,-6,0,-6,-2,-12,0
Oc1cccc(/C=N/Nc2nn3cnnc3c3ccccc23)c1,3,6,-3,-2,11,57*
CCCCCCCCNC1=CC(=O)CC(C)(C)C1,50*,30,7,-3,23,9
COc1ccc(-c2nnc(NC(=O)Cc3ccccc3)s2)c(OC)c1,52*,6,0,-3,-12,-1
COC(=O)C1=C(N)Oc2cc(C)n(Cc3cccnc3)c(=O)c2C1c1ccccc1OC (stereo not drawn),-17,10,-7,-1,0,-15
CCOC(=O)C1=C(C)OC(N)=C(C#N)C1c1cc2c(cc1[N+](=O)[O-])OCO2 (stereo not drawn),-1,7,74*,-1,-2,7
N#Cc1c(Cl)nsc1NCCN1CCOCC1,/,/,/,/,/,0
CCC(CC)C(=O)OCC(=O)Nc1ccc(S(=O)(=O)N2CCOCC2)cc1OC,-14,13,5,-2,-6,5
Cc1nc2c3ccccc3n(CCN3CCCCC3)c2s1,-1,5,-6,1,-8,9
Cc1ccc(S(=O)(=O)N2CCC(=O)N(CCOCc3ccc(F)cc3)CC2)cc1,-2,14,0,-2,4,3
O=C1/C(=C/c2cccs2)SC(=S)N1CCC(=O)N1CCCCC1CCO (stereo not drawn),/,/,/,/,/,-1
CCN(C(=O)Cc1cccs1)c1nnc(-c2cccnc2)s1,44*,6,14,2,-5,/
Cc1ccc(C)c(NC(=O)CCC(=O)N/N=C/c2ccc3c(c2)OCO3)c1,-2,5,-3,10*,-4,0
CC(=O)Nc1ccc(CN2CCCC(C(=O)c3cccc(C(F)(F)F)c3)C2)cc1 (stereo not drawn),/,13,-2,3,4,-2
COc1cccc(CC(=O)OC(C)C(=O)Nc2ncc(Cl)cc2Cl)c1 (stereo not drawn),/,/,/,/,/,-14
Cc1ccc(C(=O)/C=C/NCc2ccc(F)cc2)cc1,-20,8,0,7,7,-8
Cc1cccc(N2CCN(C(=O)C3CCC(=O)N(C4CC4)C3)CC2)c1C (stereo not drawn),/,/,/,/,/,-10
CCN(CC)c1ccc(/C=N/NC(=O)OC)c(O)c1,-20,8,0,2,-3,/
SMILES,KLK5 inh,FXIIa inh 1536,Thrombin inh,Wee1 degr inh,FXIa inh 1536,Platelet DG rel
CC(OC(=O)CCCN1C(=O)c2ccccc2C1=O)C(=O)Nc1ncc(Cl)cc1Cl (stereo not drawn),70*,-1,26,-2,1,1
COc1ccc(S(=O)(=O)N2CCN(C)CC2)cc1NC(=O)c1ccccc1F,/,/,/,/,/,13
NC1=NC(=O)/C(=C\c2cccnc2)S1,-4,4,-16,-1,-3,-44
Nc1nc(CSC(=S)N2CCN(c3ccccc3)CC2)nc(Nc2ccc(F)cc2)n1,-27,5,-8,1,-2,-18
COCCCNCCCOc1ccc(C(C)(C)c2ccccc2)cc1,-16,6,-3,-2,6,-3
Cc1cc(NC(=O)COC(=O)C2CCN(S(=O)(=O)c3c(Cl)cccc3Cl)CC2)no1,15,43*,-1,-4,19,7
O=C(Nc1ccc(NC(=O)c2cc3ccccc3o2)cc1)c1ccco1,/,/,/,/,/,-2
Cc1nn(C(C)C(=O)NCC2CCCO2)c(=O)c2cc3occc3n12 (stereo not drawn),43*,3,11,1,7,1
Cc1ccnc(N(C(=O)c2cccs2)C(=O)c2cccs2)c1,-4,12,5,12*,1,14
COc1ccc(C(=O)Nc2ccccc2C(=O)N/N=C/c2ccccn2)cc1OC,-21,12,3,0,0,56*
CCOC(=O)c1c(-c2ccco2)csc1NC(=O)COC(=O)c1cnc(C)cn1,/,/,/,/,/,4
CC1(C)CC(=O)C=C(NCCO)C1,-17,17,1,0,3,-1
COc1ccc(CNC(=S)N/N=C/c2ccncc2)cc1,-16,10,-5,3,0,-7
COc1ccc(/C=C/C(=O)N2CCN(S(=O)(=O)c3ccccc3)CC2)cc1OC,48*,22,25,-1,34,-10
COc1cccc(NC(=O)Nc2ccc(CC(=O)O)cc2)c1,5,11,-6,1,4,4
NS(=O)(=O)c1ccc(NC(=O)Nc2ccc(Cl)cc2)cc1,44*,6,-1,-1,0,11
COc1ccccc1CC(=O)NCc1csc(-c2cccs2)n1,9,45*,11,0,47*,3
CCOC(=O)CN1CC23C=CC(O2)C(C(=O)Nc2ccc(OCC)cc2)C3C1=O (stereo not drawn),43*,15,4,-1,7,-17
O=S(=O)(NCCc1cn2ccccc2n1)c1ccc2c(c1)CCCC2,4,12,2,-1,13,57*
Cc1ccc(C(=O)n2c(-c3ccccc3)cnc2SCC(=O)Nc2ccccc2)cc1,4,19,16,5,18,15
CCOC(=O)c1sc(-c2ccc(OC)cc2)cc1N,-25,16,-2,11*,1,3
CCc1ccc(C(=O)COC(=O)c2cc([N+](=O)[O-])ccc2N2CCOCC2)cc1,/,/,/,/,/,-2
CCc1ccc(C(=O)CSc2nc3ccccc3c(=O)[nH]2)cc1,-9,1,-5,-1,-17,1
COC(=O)c1ccc(NCC(=O)Nc2cc(C)cc(C)c2)cc1,25,57*,11,-2,33,2
O=C(Nc1ccc2c(c1)OCCO2)c1cc2sccc2n1Cc1ccccc1,3,12,-3,3,-6,4
